Source: ChEMBL document CHEMBL1142730, “Design of HIV-1 protease inhibitors active on multidrug-resistant virus” (J Med Chem, 2005)
Converted amounts (≈) assume the structure as drawn.

Assays:
[1] = tested on: Human immunodeficiency virus 1; assay: Protease inhibitory activity against HIV-1 GSS004421 mutant strain was determined; format: functional, organism-based
[2] = tested on: Human immunodeficiency virus 1; assay: Protease inhibitory activity against HIV-1 r13034 mutant strain was determined; format: functional, organism-based
[3] = tested on: Human immunodeficiency virus 1; assay: Toxicity value against wild type HIV-1 IIIB was determined; format: functional
Procedure, shortened: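 MT4 cells (150 000 cells/mL) mock-infected, run in parallel with HIV-infected cultures over an identical compound concentration range. Incubated 3 days at 37 °C, 5% CO₂. Reduced expression of the […] GFP reporter serves as the toxicity marker.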

[4] = tested on: Human immunodeficiency virus 1; assay: Protease inhibitory activity against HIV-1 r13025 mutant strain was determined; format: functional, organism-based
[5] = tested on: Human immunodeficiency virus 1; assay: Protease inhibitory activity against HIV-1 r13363 mutant strain was determined; format: functional, organism-based
[6] = tested on: Human immunodeficiency virus 1; assay: Protease inhibitory activity against wild type HIV-1 IIIB was determined; format: functional, organism-based
[7] = organism: Rattus norvegicus; assay: In vitro metabolic stability value after 30 min of incubation with liver microsomes of rat was determined; format: functional; details: Microsome
Procedure, shortened: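 Compound at 10 µM incubated at 37 °C with dog, human or rat liver microsomes. Residual parent compound quantified directly by LC-MS. Value is percent parent remaining after 30 min.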

[8] = In vitro solubility at was determined; pH=7; format: ADME
Procedure, shortened: (§1)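 Aqueous solubility measured at pH 5 and pH 7, expressed in […].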

[9] = In vivo area under the concentration time curve value in dog was determined at a dosage of 20 mg/kg; format: ADME, organism-based, Canis lupus familiaris; set-up: dose 20 mg/kg
Procedure, shortened: (§2)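 Oral dosing in dog at 20 mg/kg, coadministered with ritonavir. Compound given as a solution in PEG400 or in 40% w/v hydroxypropyl-β-cyclodextrin with 2% citric acid. Plasma Cmax, Tmax, t1/2 and AUC determined.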

[10] = target: Human immunodeficiency virus type 1 protease (Human immunodeficiency virus 1, UniProt Q72874); assay: Binding affinity against HIV-1 protease
Procedure, shortened: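 Isothermal titration calorimetry by displacement: the protease was pre-titrated with acetylpepstatin (300 µM) as the weaker binder, then the inhibitor (125 or 200 µM in the syringe) was injected to saturation into protease (9–21 µM). Buffer was 10 mM sodium acetate pH 5.0, 2% DMSO, 2 mM TCEP. Heats of dilution were subtracted, and each run was done at least twice.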

[11] = tested on: Caco-2; assay: In vitro increase in apparent permeability from apical to basolateral was determined in Caco-2 (human colon carcinoma) cells; format: functional, cell-based
Procedure, shortened: (§3)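 Caco-2 monolayer apparent permeability measured apical-to-basolateral and basolateral-to-apical; reported as Papp in cm/s (×10⁶).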

[12] = In vitro solubility at was determined; pH=5; format: ADME; procedure, shortened: as §1
[13] = Maximum plasma concentration value in dog was determined at a dosage of 20 mg/kg; format: ADME, organism-based, Canis lupus familiaris; set-up: dose 20 mg/kg; procedure, shortened: as §2
[14] = In vivo half life value in dog was determined at a dosage of 20 mg/kg; format: ADME, organism-based, Canis lupus familiaris; set-up: dose 20 mg/kg; procedure, shortened: as §2
[15] = tested on: Caco-2; assay: In vitro increase in apparent permeability from basolateral to apical was determined in Caco-2 (human colon carcinoma) cells; format: functional, cell-based; procedure, shortened: as §3
[16] = In vivo time to reach maximum plasma concentration value in dog was determined at a dosage of 20 mg/kg; format: ADME, organism-based, Canis lupus familiaris; set-up: dose 20 mg/kg; procedure, shortened: as §2

Compound | pEC50 [1] | pEC50 [2] | pCC50 [3] | pEC50 [4] | pEC50 [5] | EC50 [6] [nM] | Metabolic stability [7] [%] | solubility [8] [µg/mL] | AUC [9] [ng·h/mL] | Kd [10] [nM] | Papp [11] [×10⁻⁶ cm/s] | solubility [12] [µg/mL] | Cmax [13] [ng/mL] | half-life [14] [h] | Papp [15] [×10⁻⁶ cm/s] | Tmax [16] [h]
CC(C)CN(C[C@@H](O)[C@H](Cc1ccccc1)NC(=O)O[C@H]1CO[C@H]2OCC[C@H]21)S(=O)(=O)c1ccc2nc(N(C)C)oc2c1 | 6.58 | 6.92 | < 4.49 | 6.66 | 5.38 | 4.17 |  |  |  |  |  |  |  |  |  | 
COC(=O)N[C@H](C(=O)N[C@@H](Cc1ccccc1)[C@@H](O)CN(Cc1ccc(-c2ccccn2)cc1)NC(=O)[C@@H](NC(=O)OC)C(C)(C)C)C(C)(C)C [ATAZANAVIR] | 7.32 |  | 4.53 | 5.78 | 7.23 | 15.1 |  |  |  |  |  |  |  |  |  | 
CC(C)CN(C[C@@H](O)[C@H](Cc1ccccc1)NC(=O)O[C@H]1CO[C@H]2OCC[C@H]21)S(=O)(=O)c1ccc2nc(NCCN3CCCC3)oc2c1 | 7.21 | 7.48 | 4.49 | 7.12 | 6.88 | 26.3 |  |  |  |  |  |  |  |  |  | 
CNCCNc1nc2ccc(S(=O)(=O)N(CC(C)C)C[C@@H](O)[C@H](Cc3ccccc3)NC(=O)O[C@H]3CO[C@H]4OCC[C@H]43)cc2s1 | 6.5 | 6.43 | < 4.49 | 6.49 | 6.11 | 209 |  |  |  |  |  |  |  |  |  | 
CC(C)CN(C[C@@H](O)[C@H](Cc1ccccc1)NC(=O)O[C@H]1CO[C@H]2OCC[C@H]21)S(=O)(=O)c1ccc2nc(NCCN3CCCC3)sc2c1 | 7.86 | 7.91 | < 4.49 | 7.88 | 7.49 | 11 | 56 | < 10 | 6050 | 0.0637 | 3.5 | 90 (≈ 128 µM) | 1970 | 1.66 | 21.7 | 0.5
CC(C)CN(C[C@@H](O)[C@H](Cc1ccccc1)NC(=O)O[C@H]1CO[C@H]2OCC[C@H]21)S(=O)(=O)c1ccc2nc(N(C)CCCN3CCCC3)oc2c1 | 6.22 | 6.34 | < 4.49 | 6.63 | 5.22 | 69.2 |  |  |  |  |  |  |  |  |  | 
CC(C)CN(C[C@@H](O)[C@H](Cc1ccccc1)NC(=O)O[C@H]1CO[C@H]2OCC[C@H]21)S(=O)(=O)c1ccc2nc(N(C)CCCN(C)C)sc2c1 | 6.71 | 7.32 | 4.68 | 6.95 | 6.08 | 14.8 | 47 | 1180 (≈ 1680 µM) | 6590 |  | 2 | 1640 (≈ 2330 µM) | 1680 | 2.9 | 8.5 | 1
CC(C)CN(C[C@@H](O)[C@H](Cc1ccccc1)NC(=O)O[C@H]1CO[C@H]2OCC[C@H]21)S(=O)(=O)c1ccc2nc(N(C)CCN3CCCC3)sc2c1 | 6.29 | 6.85 | 4.52 | 6.5 | 5.64 | 5.62 |  |  |  |  |  |  |  |  |  | 
CC(C)c1nc(CN(C)C(=O)N[C@H](C(=O)N[C@@H](Cc2ccccc2)C[C@H](O)[C@H](Cc2ccccc2)NC(=O)OCc2cncs2)C(C)C)cs1 [RITONAVIR] | 4.97 | 5.3 | 4.53 | 5.99 | 4.89 | 64.6 |  |  |  |  |  |  |  |  |  | 
Cc1cccc(C)c1OCC(=O)N[C@@H](Cc1ccccc1)[C@@H](O)C[C@H](Cc1ccccc1)NC(=O)[C@H](C(C)C)N1CCCNC1=O [LOPINAVIR] | 6.02 | 6.59 | 4.95 | 7.84 | 6.28 | 9.77 |  |  |  |  |  |  |  |  |  | 
CC(C)CN(C[C@@H](O)[C@H](Cc1ccccc1)NC(=O)O[C@H]1CO[C@H]2OCC[C@H]21)S(=O)(=O)c1ccc2nc(N(C)C)sc2c1 | 6.59 |  | < 4.49 | 7.31 | 5.36 | 3.47 |  |  |  |  |  |  |  |  |  | 
CC(C)CN(C[C@@H](O)[C@H](Cc1ccccc1)NC(=O)OC1CCOC1)S(=O)(=O)c1ccc(N)cc1 (single isomer, unassigned) | 5.75 | 6.01 | < 4.49 | 6.43 | 4.95 | 43.7 |  |  |  |  |  |  |  |  |  | 
CC(C)CN(C[C@@H](O)[C@H](Cc1ccccc1)NC(=O)O[C@H]1CO[C@H]2OCC[C@H]21)S(=O)(=O)c1ccc2nc(N(C)CCN3CCCC3)oc2c1 | 6.55 | 6.73 | < 4.49 | 6.65 | 5.85 | 33.1 |  |  |  |  |  |  |  |  |  | 
CC(C)CN(C[C@@H](O)[C@H](Cc1ccccc1)NC(=O)O[C@H]1CO[C@H]2OCC[C@H]21)S(=O)(=O)c1ccc2nc(NCCN(C)C)oc2c1 | 6.81 | 7.61 | < 4.49 | 6.87 | 6.7 | 81.3 |  |  |  |  |  |  |  |  |  | 
CC(C)CN(C[C@@H](O)[C@H](Cc1ccccc1)NC(=O)O[C@H]1CO[C@H]2OCC[C@H]21)S(=O)(=O)c1ccc2nc(N(C)CCCN3CCCC3)sc2c1 | 6.81 | 7.36 | 4.58 | 6.16 | 5.52 | 24 |  |  |  |  |  |  |  |  |  | 
Cc1c(O)cccc1C(=O)N[C@@H](CSc1ccccc1)[C@H](O)CN1C[C@H]2CCCC[C@H]2C[C@H]1C(=O)NC(C)(C)C | 6.28 | 5.9 | 4.75 | 5.31 | 5.82 | 70.8 |  |  |  |  |  |  |  |  |  | 
CNc1nc2ccc(S(=O)(=O)N(CC(C)C)C[C@@H](O)[C@H](Cc3ccccc3)NC(=O)O[C@H]3CO[C@H]4OCC[C@H]43)cc2s1 | 8.59 | 8.81 | < 4.49 | 8.81 | 7.81 | 0.912 | 72 | < 10 |  |  | 19.3 | < 10 |  |  | 14.2 | 
CC(C)CN(C[C@@H](O)[C@H](Cc1ccccc1)NC(=O)O[C@H]1CO[C@H]2OCC[C@H]21)S(=O)(=O)c1ccc2ncsc2c1 | 7.78 | 8.11 | < 4.49 | 7.83 | 6.57 | 1.1 |  |  |  |  |  |  |  |  |  | 
CCC[C@@]1(CCc2ccccc2)CC(O)=C([C@H](CC)c2cccc(NS(=O)(=O)c3ccc(C(F)(F)F)cn3)c2)C(=O)O1 | 6.73 |  | < 4.49 | 5.74 | 6.15 | 501 |  |  |  |  |  |  |  |  |  | 
CC(C)(C)NC(=O)[C@@H]1C[C@@H]2CCCC[C@@H]2CN1C[C@@H](O)[C@H](Cc1ccccc1)NC(=O)[C@H](CC(N)=O)NC(=O)c1ccc2ccccc2n1 | 6.3 | 5.91 | 4.68 | 6.83 | 7.54 | 26.3 |  |  |  |  |  |  |  |  |  | 
CC(C)(C)NC(=O)[C@@H]1CN(Cc2cccnc2)CCN1C[C@@H](O)C[C@@H](Cc1ccccc1)C(=O)N[C@H]1c2ccccc2C[C@H]1O.O | 6.47 | 5.9 | < 4.49 | 5.97 | 6.39 | 39.8 |  |  |  |  |  |  |  |  |  | 
CC(C)CN(C[C@@H](O)[C@H](Cc1ccccc1)NC(=O)O[C@H]1CO[C@H]2OCC[C@H]21)S(=O)(=O)c1ccc2nc(N)sc2c1 | 8.59 | 8.42 | 4.77 | 8.51 | 7.9 | 9.12 | 77 | < 10 |  |  | 9.9 | < 10 |  |  | 27.3 | 
CC(C)CN(C[C@@H](O)[C@H](Cc1ccccc1)NC(=O)O[C@H]1CO[C@H]2OCC[C@H]21)S(=O)(=O)c1ccc2nc(NCCN(C)C)sc2c1 | 7.9 | 8.09 | < 4.49 | 7.84 | 7.67 | 11.2 | 19 | 40 (≈ 59.2 µM) |  |  | 6.1 | 410 (≈ 607 µM) |  |  | 26.6 | 
CC(C)CN(C[C@@H](O)[C@H](Cc1ccccc1)NC(=O)O[C@H]1CO[C@H]2OCC[C@H]21)S(=O)(=O)c1ccc2nc(NCCCN(C)C)sc2c1 | 7.72 | 8.17 | 4.73 | 7.69 | 7.53 | 57.5 |  |  |  |  |  |  |  |  |  | 
